Reference: ChEMBL document CHEMBL5365503, “Design and Synthesis of 1,3,5-Triazines or Pyrimidines Containing Dithiocarbamate Moiety as PI3Kα Selective Inhibitors” (ACS Med Chem Lett, 2023)
Values belong to the molecule of their own block, whether it stands above or below them.

Experiments:
[1] = biological target: Phosphatidylinositol 4,5-bisphosphate 3-kinase catalytic subunit alpha isoform (Homo sapiens, UniProt P42336); assay: Inhibition of N-terminal GST-fused full-length human PI3Kalpha (1 to 1068 residues) expressed in baculovirus expression system using PIP2 as substrate incubated for 1 hr in presence of ATP by ADP-Glo assay
[2] = Metabolic stability in rat liver microsomes assessed as compound remaining […] measured upto 60 mins in presence of NADPH by LC-MS/MS analysis; type: ADME, Microsome; conditions: read-out: Stability
U-87 MG [3] = assay: Antiproliferative activity against human U-87 MG cells assessed as inhibition of cell proliferation incubated for 96 hrs by MTT assay; type: functional, cell-based, U-87MG ATCC
HCT-116 = assay: Antiproliferative activity against human HCT-116 cells assessed as inhibition of cell proliferation incubated for 96 hrs by MTT assay; type: functional, cell-based; conditions: HCT-116, 96 h
[4] = Metabolic stability in rat liver assessed as intrinsic clearance […] measured upto 60 mins in presence of NADPH by LC-MS/MS analysis; type: ADME; conditions: read-out: CLH
[5] = biological target: Phosphatidylinositol 4,5-bisphosphate 3-kinase catalytic subunit gamma isoform (Homo sapiens, UniProt P48736); assay: Inhibition of human PI3Kgamma expressed in baculovirus infected Sf21 insect cells by ADP-Glo assay
[6] = Metabolic stability in rat liver microsomes assessed as compound remaining […] measured upto 60 mins by LC-MS/MS analysis; type: ADME, Microsome; conditions: read-out: Stability
[7] = Metabolic stability in rat liver microsomes assessed as intrinsic clearance […] measured upto 60 mins in presence of NADPH by LC-MS/MS analysis; type: ADME, Microsome; conditions: read-out: CLH
[8] = Toxicity in BALB/c mouse xenografted with human U-87 MG cells assessed as drug tolerance at 40 mg/kg/day, ip for 16 days; type: organism-based; conditions: in vivo, 384 h, time 16 day
Procedure, shortened: (§1)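 U87-MG xenograft mice treated once tumours averaged ~100 mm³. Dosing was 40 mg/kg/day intraperitoneally, once daily for 16 days. Tumour volume and body weight of each mouse were recorded on days 1, 4, 8, 11, 15 and 17.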

[9] = Toxicity in BALB/c mouse xenografted with human U-87 MG cells assessed as animal mortality at 40 mg/kg/day, ip for 16 days; type: organism-based; conditions: in vivo, 384 h, time 16 day; procedure, shortened: as §1
[10] = Toxicity in BALB/c mouse xenografted with human U-87 MG cells assessed as body weight loss at 40 mg/kg/day, ip for 16 days; type: organism-based; conditions: in vivo, 384 h, time 16 day; procedure, shortened: as §1
[11] = biological target: T1, Phosphatidylinositol 4,5-bisphosphate 3-kinase catalytic subunit delta isoform (Homo sapiens, UniProt O00329); assay: Inhibition of N-terminal 6xHis-tagged recombinant full-length human PI3Kdelta expressed in baculovirus infected Sf21 insect cells by ADP-Glo assay
T1 sequence (O00329 whole entry): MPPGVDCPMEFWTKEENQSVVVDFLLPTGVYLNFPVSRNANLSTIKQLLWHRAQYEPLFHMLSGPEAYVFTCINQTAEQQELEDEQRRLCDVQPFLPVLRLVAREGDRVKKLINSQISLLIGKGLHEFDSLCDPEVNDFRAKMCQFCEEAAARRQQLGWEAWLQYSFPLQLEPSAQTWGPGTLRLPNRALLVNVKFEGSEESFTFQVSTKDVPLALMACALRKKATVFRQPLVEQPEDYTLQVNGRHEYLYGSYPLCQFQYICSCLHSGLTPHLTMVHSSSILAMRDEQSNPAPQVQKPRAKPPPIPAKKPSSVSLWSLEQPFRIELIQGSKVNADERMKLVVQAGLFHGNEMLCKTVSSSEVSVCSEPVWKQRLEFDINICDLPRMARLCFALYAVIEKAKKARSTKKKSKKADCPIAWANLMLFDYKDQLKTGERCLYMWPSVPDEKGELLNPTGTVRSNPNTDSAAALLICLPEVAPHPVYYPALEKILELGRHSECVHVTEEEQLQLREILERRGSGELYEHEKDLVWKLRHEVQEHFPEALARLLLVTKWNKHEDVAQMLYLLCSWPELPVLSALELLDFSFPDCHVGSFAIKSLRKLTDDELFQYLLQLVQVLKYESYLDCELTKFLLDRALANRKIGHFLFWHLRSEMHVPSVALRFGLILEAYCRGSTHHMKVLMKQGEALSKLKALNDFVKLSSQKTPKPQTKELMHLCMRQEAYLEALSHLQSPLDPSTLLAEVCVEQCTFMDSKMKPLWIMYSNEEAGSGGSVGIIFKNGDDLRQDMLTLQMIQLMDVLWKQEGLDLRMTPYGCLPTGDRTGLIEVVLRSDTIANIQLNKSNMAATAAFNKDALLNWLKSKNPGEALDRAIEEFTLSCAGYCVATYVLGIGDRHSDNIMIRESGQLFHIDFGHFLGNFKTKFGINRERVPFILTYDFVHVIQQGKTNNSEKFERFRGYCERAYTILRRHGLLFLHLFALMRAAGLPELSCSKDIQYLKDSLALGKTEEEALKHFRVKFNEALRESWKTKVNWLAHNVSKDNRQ

[12] = biological target: Phosphatidylinositol 4,5-bisphosphate 3-kinase catalytic subunit beta isoform (Homo sapiens, UniProt P42338); assay: Inhibition of N-terminal 6xHis-tagged recombinant, full length human PI3Kbeta by ADP-Glo assay
[13] = Metabolic stability in rat liver microsomes assessed as half life […] measured upto 60 mins in presence of NADPH by LC-MS/MS analysis; type: ADME, Microsome
U-87 MG [14] = assay: Antitumor activity against human U-87 MG cells xenografted in BALB/c mouse assessed as tumor growth inhibition at 40 mg/kg/day, ip for 16 days relative to control; type: functional, U-87MG ATCC; conditions: 384 h, time 16 day, read-out: TGI
Procedure, shortened: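 U87-MG xenografts in mice; dosing began once mean tumor volume reached about 100 mm³. Given 40 mg/kg/day intraperitoneally, once daily for 16 days.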

Phosphatidylinositol 4,5-bisphosphate 3-kinase catalytic subunit gamma isoform, sequence (P48736 whole entry, canonical isoform): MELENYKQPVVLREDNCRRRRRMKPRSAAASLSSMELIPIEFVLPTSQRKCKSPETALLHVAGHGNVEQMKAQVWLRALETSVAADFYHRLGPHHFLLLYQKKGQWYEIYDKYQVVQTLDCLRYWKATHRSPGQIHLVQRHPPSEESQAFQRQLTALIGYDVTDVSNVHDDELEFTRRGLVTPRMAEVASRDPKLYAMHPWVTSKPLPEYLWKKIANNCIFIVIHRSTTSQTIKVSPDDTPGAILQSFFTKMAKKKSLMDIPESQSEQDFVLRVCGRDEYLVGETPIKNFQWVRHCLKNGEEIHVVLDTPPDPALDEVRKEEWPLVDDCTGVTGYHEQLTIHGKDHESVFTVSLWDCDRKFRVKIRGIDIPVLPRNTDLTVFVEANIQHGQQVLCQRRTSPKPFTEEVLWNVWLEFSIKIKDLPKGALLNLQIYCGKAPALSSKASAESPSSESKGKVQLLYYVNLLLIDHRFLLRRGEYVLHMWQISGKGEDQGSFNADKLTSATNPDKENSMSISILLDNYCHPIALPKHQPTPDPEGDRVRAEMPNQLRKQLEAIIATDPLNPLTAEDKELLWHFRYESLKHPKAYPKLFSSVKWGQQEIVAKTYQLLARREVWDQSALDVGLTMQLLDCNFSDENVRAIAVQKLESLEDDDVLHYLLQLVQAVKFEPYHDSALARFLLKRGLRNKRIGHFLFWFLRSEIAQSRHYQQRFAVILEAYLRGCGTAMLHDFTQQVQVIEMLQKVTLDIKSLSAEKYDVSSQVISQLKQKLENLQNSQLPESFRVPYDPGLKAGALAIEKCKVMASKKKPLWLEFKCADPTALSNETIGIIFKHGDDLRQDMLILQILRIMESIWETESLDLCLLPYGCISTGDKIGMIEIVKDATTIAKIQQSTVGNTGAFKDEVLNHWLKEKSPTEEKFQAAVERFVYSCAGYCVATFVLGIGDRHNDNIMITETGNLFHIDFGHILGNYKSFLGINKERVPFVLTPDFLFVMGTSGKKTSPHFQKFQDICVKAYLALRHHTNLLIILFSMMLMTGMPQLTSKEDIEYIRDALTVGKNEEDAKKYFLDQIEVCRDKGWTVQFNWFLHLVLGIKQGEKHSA
Phosphatidylinositol 4,5-bisphosphate 3-kinase catalytic subunit beta isoform, sequence (P42338 whole entry, canonical isoform): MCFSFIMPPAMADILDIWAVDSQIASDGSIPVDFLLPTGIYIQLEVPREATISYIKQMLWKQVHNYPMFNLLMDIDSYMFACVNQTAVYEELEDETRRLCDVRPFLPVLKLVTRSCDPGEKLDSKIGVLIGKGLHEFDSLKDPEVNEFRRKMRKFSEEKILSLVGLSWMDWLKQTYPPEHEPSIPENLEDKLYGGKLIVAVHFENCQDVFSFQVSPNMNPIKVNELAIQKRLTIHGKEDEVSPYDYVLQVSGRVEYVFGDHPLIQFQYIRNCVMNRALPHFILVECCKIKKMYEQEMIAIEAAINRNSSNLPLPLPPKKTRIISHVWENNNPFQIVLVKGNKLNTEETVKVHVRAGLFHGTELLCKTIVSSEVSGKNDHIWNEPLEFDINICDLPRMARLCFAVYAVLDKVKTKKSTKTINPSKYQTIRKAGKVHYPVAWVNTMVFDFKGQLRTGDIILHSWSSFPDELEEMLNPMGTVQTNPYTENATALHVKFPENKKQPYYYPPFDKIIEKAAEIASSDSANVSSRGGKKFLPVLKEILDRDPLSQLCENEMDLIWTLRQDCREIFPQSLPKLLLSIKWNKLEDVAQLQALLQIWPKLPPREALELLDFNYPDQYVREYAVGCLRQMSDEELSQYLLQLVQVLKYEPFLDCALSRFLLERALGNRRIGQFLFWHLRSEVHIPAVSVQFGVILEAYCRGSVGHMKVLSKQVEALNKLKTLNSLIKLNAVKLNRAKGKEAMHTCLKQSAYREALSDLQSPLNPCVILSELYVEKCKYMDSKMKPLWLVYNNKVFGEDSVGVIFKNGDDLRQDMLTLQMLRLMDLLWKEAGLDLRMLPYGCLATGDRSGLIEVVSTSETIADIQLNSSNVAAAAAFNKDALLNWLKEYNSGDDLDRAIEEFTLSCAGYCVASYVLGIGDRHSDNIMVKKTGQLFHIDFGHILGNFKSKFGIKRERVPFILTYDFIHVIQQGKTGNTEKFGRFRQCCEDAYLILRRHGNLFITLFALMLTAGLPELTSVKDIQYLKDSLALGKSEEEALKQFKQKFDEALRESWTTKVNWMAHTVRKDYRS
Phosphatidylinositol 4,5-bisphosphate 3-kinase catalytic subunit alpha isoform, sequence (P42336 whole entry, the tested form may be a part, canonical isoform): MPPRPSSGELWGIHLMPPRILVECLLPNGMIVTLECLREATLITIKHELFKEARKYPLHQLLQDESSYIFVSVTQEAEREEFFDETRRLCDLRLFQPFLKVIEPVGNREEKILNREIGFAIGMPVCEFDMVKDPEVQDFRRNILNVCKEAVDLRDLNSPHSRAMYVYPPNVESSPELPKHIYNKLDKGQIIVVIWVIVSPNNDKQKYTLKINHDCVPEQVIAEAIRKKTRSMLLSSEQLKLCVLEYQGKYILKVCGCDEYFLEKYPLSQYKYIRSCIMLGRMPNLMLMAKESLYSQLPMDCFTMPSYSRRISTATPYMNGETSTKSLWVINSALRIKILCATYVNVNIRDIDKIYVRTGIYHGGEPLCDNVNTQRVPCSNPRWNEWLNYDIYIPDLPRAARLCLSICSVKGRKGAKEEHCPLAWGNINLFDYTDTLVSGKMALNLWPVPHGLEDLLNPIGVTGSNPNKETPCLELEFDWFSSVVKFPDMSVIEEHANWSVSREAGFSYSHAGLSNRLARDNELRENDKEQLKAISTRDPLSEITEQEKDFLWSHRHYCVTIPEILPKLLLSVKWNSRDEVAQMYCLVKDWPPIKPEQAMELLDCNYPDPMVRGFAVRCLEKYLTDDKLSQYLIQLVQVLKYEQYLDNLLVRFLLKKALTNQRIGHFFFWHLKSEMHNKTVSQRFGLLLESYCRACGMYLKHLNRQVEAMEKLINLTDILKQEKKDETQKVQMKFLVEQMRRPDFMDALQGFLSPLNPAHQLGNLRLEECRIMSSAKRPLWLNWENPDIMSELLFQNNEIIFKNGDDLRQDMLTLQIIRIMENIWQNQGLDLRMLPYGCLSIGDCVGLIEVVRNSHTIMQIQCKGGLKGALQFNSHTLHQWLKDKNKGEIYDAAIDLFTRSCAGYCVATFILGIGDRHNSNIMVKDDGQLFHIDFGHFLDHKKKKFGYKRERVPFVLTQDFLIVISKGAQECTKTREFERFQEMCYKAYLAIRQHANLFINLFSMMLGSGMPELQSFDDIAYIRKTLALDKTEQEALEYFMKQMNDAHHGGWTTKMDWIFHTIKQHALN

IC50 [1]: 0.02 µM
Compound: COc1cccc2c1nc(C(F)F)n2-c1nc(N2CCOCC2)nc(N2CCN(C(=S)SCCN3CCCC3)CC2)n1

IC50 [1]: 0.038 µM
Compound: CCN(CC)CCSC(=S)N1CCN(c2nc(N3CCOCC3)nc(-n3c(C(F)F)nc4c(OC)cccc43)n2)CC1

IC50 [1]: 0.034 µM
Compound: COc1cccc2c1nc(C(F)F)n2-c1nc(N2CCOCC2)cc(N2CCN(C(=S)SCC(=O)NC3CCCC3)CC2)n1

IC50 [1]: 0.0013 µM
Compound: CCN(CC)C(=O)CSC(=S)N1CCN(c2cc(N3CCOCC3)nc(-n3c(C(F)F)nc4c(OC)cccc43)n2)CC1

IC50 [1]: 0.0009 µM
Compound: COc1cccc2c1nc(C(F)F)n2-c1nc(N2CCOCC2)nc(N2CCN(C(=S)SCC(=O)N3CCCC3)CC2)n1

IC50 [1]: 0.042 µM
Compound: COc1cccc2c1nc(C(F)F)n2-c1nc(N2CCOCC2)nc(N2CCN(C(=S)SCCN3CCCCC3)CC2)n1

IC50 [1]: 0.0027 µM
Compound: COc1cccc2c1nc(C(F)F)n2-c1nc(N2CCOCC2)cc(N2CCN(C(=S)SCC(=O)NC3CC3)CC2)n1

IC50 (U-87 MG [3]): 0.6 µM
IC50 (HCT-116): 1.11 µM
IC50 [1]: 0.0007 µM
Compound: COc1cccc2c1nc(C(F)F)n2-c1nc(N2CCOCC2)nc(N2CCN(C(=S)SCC(=O)N3CCOCC3)CC2)n1

IC50 [1]: 0.0025 µM
Compound: COc1cccc2c1nc(C(F)F)n2-c1nc(N2CCOCC2)cc(N2CCN(C(=S)SCC(N)=O)CC2)n1

IC50 (U-87 MG [3]): 1.1 µM
IC50 (HCT-116): 2.78 µM
IC50 [1]: 0.0008 µM
Compound: COc1cccc2c1nc(C(F)F)n2-c1nc(N2CCOCC2)nc(N2CCN(C(=S)SCC(=O)N(C)C)CC2)n1

IC50 (U-87 MG [3]): 1.99 µM
IC50 (HCT-116): 1.23 µM
IC50 [1]: 0.0014 µM
Compound: COc1cccc2c1nc(C(F)F)n2-c1nc(N2CCOCC2)cc(N2CCN(C(=S)SCC(=O)N3CCCC3)CC2)n1

IC50 (U-87 MG [3]): 2.04 µM
IC50 (HCT-116): 2.2 µM
IC50 [5]: 0.033 µM
IC50 [1]: 0.0018 µM
IC50 [11]: > 0.05 µM
IC50 [12]: > 0.05 µM
Compound: COc1cccc2c1nc(C(F)F)n2-c1nc(N2CCOCC2)cc(N2CCN(C(=S)SCC(=O)N(C)C)CC2)n1

IC50 [1]: 0.0011 µM
Compound: CCN(CC)C(=O)CSC(=S)N1CCN(c2nc(N3CCOCC3)nc(-n3c(C(F)F)nc4c(OC)cccc43)n2)CC1

Continued, molecule first:

Compound: COc1cccc2c1nc(C(F)F)n2-c1nc(N2CCOCC2)nc(N2CCN(C(=S)SCCN3CCOCC3)CC2)n1
IC50 [1]: 0.029 µM

Compound: COc1cccc2c1nc(C(F)F)n2-c1nc(N2CCOCC2)nc(N2CCN(C(=S)SCC(=O)N3CCN(S(C)(=O)=O)CC3)CC2)n1
remaining at 1 h [2]: 11.2%
IC50 (U-87 MG [3]): 1.25 µM
IC50 (HCT-116): 0.83 µM
CLint scaled [4]: 6.95 L/h/kg
IC50 [5]: 0.042 µM
remaining at 1 h [6]: 68.2%
microsomal CLint [7]: 64 µL/min/mg
Activity [8]: Non-Toxic
Activity [9]: Non-Toxic
IC50 [1]: 0.0012 µM
Activity [10]: Non-Toxic
IC50 [11]: > 0.05 µM
IC50 [12]: > 0.05 µM
half-life [13]: 21.5 min
inhibition in vivo at 40 mg/kg/day (U-87 MG [14]): 42%

Compound: COc1cccc2c1nc(C(F)F)n2-c1nc(N2CCOCC2)nc(N2CCN(C(=S)SCC(N)=O)CC2)n1
IC50 [1]: 0.0016 µM

Compound: COc1cccc2c1nc(C(F)F)n2-c1nc(N2CCOCC2)nc(N2CCN(C(=S)SCC(=O)NC3CCC3)CC2)n1
IC50 [1]: 0.0016 µM

Compound: COc1cccc2c1nc(C(F)F)n2-c1nc(N2CCOCC2)nc(N2CCN(C(=S)SCCN(C)C)CC2)n1
IC50 [1]: 0.063 µM

Compound: COc1cccc2c1nc(C(F)F)n2-c1nc(N2CCOCC2)cc(N2CCN(C(=S)SCC(=O)NC3CCCCC3)CC2)n1
IC50 [1]: 0.012 µM

Compound: COc1cccc2c1nc(C(F)F)n2-c1nc(N2CCOCC2)nc(N2CCN(C(=S)SCC(=O)NC3CCCCC3)CC2)n1
IC50 [1]: 0.0051 µM

Compound: COc1cccc2c1nc(C(F)F)n2-c1nc(N2CCOCC2)cc(N2CCN(C(=S)SCC(=O)NC3CCC3)CC2)n1
IC50 [1]: 0.0033 µM

Compound: COc1cccc2c1nc(C(F)F)n2-c1nc(N2CCOCC2)cc(N2CCN(C(=S)SCCN3CCOCC3)CC2)n1
IC50 [1]: 0.081 µM

Compound: COc1cccc2c1nc(C(F)F)n2-c1nc(N2CCOCC2)cc(N2CCN(C(=S)SCC(=O)N3CCOCC3)CC2)n1
IC50 (U-87 MG [3]): 1.22 µM
IC50 (HCT-116): 1.53 µM
IC50 [5]: 0.035 µM
IC50 [1]: 0.0012 µM
IC50 [11]: > 0.05 µM
IC50 [12]: > 0.05 µM

Compound: COc1cccc2c1nc(C(F)F)n2-c1nc(N2CCOCC2)nc(N2CCN(C(=S)SCC(=O)NC3CCCC3)CC2)n1
IC50 [1]: 0.0028 µM

Compound: COc1cccc2c1nc(C(F)F)n2-c1nc(N2CCOCC2)nc(N2CCN(C(=S)SCC(=O)N3CCN(C4CCCC4)CC3)CC2)n1
IC50 [1]: 0.0025 µM

Compound: COCCSC(=S)N1CCN(c2nc(N3CCOCC3)nc(-n3c(C(F)F)nc4c(OC)cccc43)n2)CC1
IC50 [1]: 0.021 µM

Compound: COc1cccc2c1nc(C(F)F)n2-c1nc(N2CCOCC2)nc(N2CCN(C(=S)SCCN3CCN(C)CC3)CC2)n1
IC50 [1]: 0.0091 µM

Compound: COc1cccc2c1nc(C(F)F)n2-c1nc(N2CCOCC2)nc(N2CCN(C(=S)SCC(=O)N3CCN(C)CC3)CC2)n1
IC50 (U-87 MG [3]): 1.67 µM
IC50 (HCT-116): 0.98 µM
IC50 [1]: 0.0014 µM

Compound: COc1cccc2c1nc(C(F)F)n2-c1nc(N2CCOCC2)cc(N2CCN(C(=S)SCCN(C)C)CC2)n1
IC50 [1]: 0.034 µM

Compound: COCCSC(=S)N1CCN(c2cc(N3CCOCC3)nc(-n3c(C(F)F)nc4c(OC)cccc43)n2)CC1
IC50 [1]: 0.017 µM

Compound: COc1cccc2c1nc(C(F)F)n2-c1nc(N2CCOCC2)nc(N2CCN(C(=S)SCC(=O)NC3CC3)CC2)n1
IC50 [1]: 0.0014 µM

Compound: COc1cccc2c1nc(C(F)F)n2-c1nc(N2CCOCC2)cc(N2CCN(C(=S)SCCN3CCN(C)CC3)CC2)n1
IC50 [1]: 0.12 µM

Compound: FC(F)c1nc2ccccc2n1-c1nc(N2CCOCC2)nc(N2CCOCC2)n1 [ZSTK-474]
remaining at 1 h [2]: 19.6%
IC50 (U-87 MG [3]): 0.13 µM
IC50 (HCT-116): 0.71 µM
CLint scaled [4]: 5.82 L/h/kg
remaining at 1 h [6]: 100%
microsomal CLint [7]: 54 µL/min/mg
Activity [8]: Non-Toxic
Activity [9]: Non-Toxic
Activity [10]: Non-Toxic
half-life [13]: 25.7 min
inhibition in vivo at 40 mg/kg/day (U-87 MG [14]): 72%
